From ChEMBL document CHEMBL1125912, “Topically active carbonic anhydrase inhibitors. 4. [(Hydroxyalkyl)sulfonyl]benzene and [(hydroxyalkyl)sulfonyl]thiophenesulfonamides” (J Med Chem, 1991)
Values after ≈ are worked out from the molar mass of the structure shown.

Legend:
[1] = organism: Oryctolagus cuniculus; experiment: Maximum fall in IOP after 50 microL dose of 0.5% concentration in alpha-CT rabbit model.; assay type: functional
Summary of the method: (§1)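 Alpha-chymotrypsinized rabbit model of ocular hypertension. Single 50-µL bilateral instillation of a 0.5% (w/v) solution in 0.5% aqueous (hydroxyethyl)cellulose vehicle. Read-out is the fall in IOP.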

[2] = system: Oryctolagus cuniculus; experiment: Tested in vivo for the IOP (intraocular pressure) recovery after 50 uL dose of 2% concentration in albino rabbits.; assay type: functional, Eye
Summary of the method: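 Conscious albino rabbits. Aqueous humor production was assessed indirectly by IOP recovery rate. A single bilateral 50-µL instillation of 2% (w/v) in 0.5% aqueous (hydroxyethyl)cellulose vehicle was given. Results are percent change from control, tested by Dunnett's two-tailed test (P<0.05).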

[3] = Solubility (buffer pH 7.4); assay type: physicochemical; details: read-out: S
Summary of the method: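 Solubility in 50 mM phosphate buffer, pH 7.4.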

[4] = Dissociation constant (pKa) (determined in 30% EtOH/water); assay type: physicochemical
[5] = target: Carbonic anhydrase 2 (Homo sapiens, UniProt P00918); experiment: Inhibitory activity against human carbonic anhydrase II using pH stat assay; assay type: functional; details: read-out: I50
[6] = Partition coefficient (pH 7.4); assay type: ADME; details: octanol/water
Summary of the method: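 1-Octanol/phosphate buffer partition at pH 7.4 and 0.1 ionic strength. The compound was equilibrated between the phases and the concentration in each phase was measured by UV spectrophotometry.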

[7] = organism: Oryctolagus cuniculus; experiment: Maximum fall in IOP after 50 uL dose of 0.5% concentration in alpha-CT rabbit model; assay type: functional; summary of the method: as §1
[8] = organism: Oryctolagus cuniculus; experiment: Maximum fall in IOP after 50uL dose of 0.5% concentration in alpha-CT rabbit model; ns = 'no significant statistical change'; assay type: functional, organism-based; summary of the method: as §1

Structure (SMILES): NS(=O)(=O)c1cc2ccc(O)cc2s1
- Max fall in IOP [1]: -5.4 mmHg
- Change from control [2]: -31%

Structure (SMILES): NS(=O)(=O)c1ccc(S(=O)(=O)CC(O)CO)cc1 (centres undefined)
- solubility [3]: 14900 µg/mL (≈ 50.5 mM)
- pKa [4]: 9.35

Structure (SMILES): Nc1cc(S(N)(=O)=O)ccc1S(=O)(=O)CCCO
- IC50 [5]: 23 nM
- D [6]: 0.33
- solubility [3]: 8400 µg/mL (≈ 28.5 mM)
- pKa [4]: 9.15

Structure (SMILES): NS(=O)(=O)c1ccc(SCCO)cc1
- D [6]: 2.3
- solubility [3]: 3500 µg/mL (≈ 15 mM)
- pKa [4]: 9.27

Structure (SMILES): NS(=O)(=O)c1ccc(SCCCO)c(F)c1
- IC50 [5]: 3.5 nM
- Max fall in IOP [7]: -3.6 mmHg
- D [6]: 9.8
- solubility [3]: 900 µg/mL (≈ 3.39 mM)
- pKa [4]: 9.64
- Change from control [2]: -30%

Structure (SMILES): NS(=O)(=O)c1ccc(S(=O)(=O)CCCO)s1
- IC50 [5]: 6 nM
- D [6]: 0.44
- solubility [3]: 14600 µg/mL (≈ 51.2 mM)
- pKa [4]: 8.32

Structure (SMILES): NS(=O)(=O)c1ccc(S(=O)(=O)CCCCO)cc1
- IC50 [5]: 7 nM
- D [6]: 0.25
- solubility [3]: 2100 µg/mL (≈ 7.16 mM)
- pKa [4]: 9.6

Structure (SMILES): NS(=O)(=O)c1ccc(S(=O)(=O)CCCO)cc1
- IC50 [5]: 12 nM
- D [6]: 0.23
- solubility [3]: 7200 µg/mL (≈ 25.8 mM)
- Max fall in IOP [8]: No significance
- pKa [4]: 8.98
- Change from control [2]: -37%

Structure (SMILES): NS(=O)(=O)c1ccc(SCCCO)c([N+](=O)[O-])c1
- IC50 [5]: 23 nM
- D [6]: 9.1
- solubility [3]: 100 µg/mL (≈ 0.342 mM)
- pKa [4]: 9.38

Structure (SMILES): NS(=O)(=O)c1ccc(S(=O)(=O)CCO)c(F)c1
- IC50 [5]: 5 nM
- D [6]: 0.25
- solubility [3]: 3300 µg/mL (≈ 11.6 mM)
- Max fall in IOP [8]: No significance
- pKa [4]: 9
- Change from control [2]: -37%

Structure (SMILES): NS(=O)(=O)c1ccc(SCCO)c([N+](=O)[O-])c1
- IC50 [5]: 21 nM
- D [6]: 2.4
- solubility [3]: 500 µg/mL (≈ 1.8 mM)
- pKa [4]: 9.42

Structure (SMILES): NS(=O)(=O)c1ccc(S(=O)(=O)CCCO)c([N+](=O)[O-])c1
- D [6]: 0.9
- solubility [3]: 800 µg/mL (≈ 2.47 mM)
- pKa [4]: 8

Structure (SMILES): NS(=O)(=O)c1ccc(SCCO)s1
- IC50 [5]: 30 nM
- D [6]: 2.4
- solubility [3]: 49000 µg/mL (≈ 205 mM)
- pKa [4]: 9.46

Structure (SMILES): COC(=O)c1cc(S(N)(=O)=O)ccc1SCCCO
- IC50 [5]: 700 nM
- Max fall in IOP [7]: -4.5 mmHg
- D [6]: 5.5
- solubility [3]: 1300 µg/mL (≈ 4.26 mM)
- pKa [4]: 9.3
- Change from control [2]: -30%

Structure (SMILES): NS(=O)(=O)c1ccc(CCCO)cc1
- IC50 [5]: 64 nM
- D [6]: 1.48
- solubility [3]: 20000 µg/mL (≈ 92.9 mM)
- pKa [4]: 10.2

Structure (SMILES): NS(=O)(=O)c1ccc(SCCCCO)c(F)c1
- IC50 [5]: 1.5 nM
- D [6]: 19
- solubility [3]: 1000 µg/mL (≈ 3.58 mM)
- pKa [4]: 9.82

Structure (SMILES): CC(=O)OCCS(=O)(=O)c1ccc(S(N)(=O)=O)s1
- IC50 [5]: 5.5 nM
- D [6]: 1.3
- solubility [3]: 880 µg/mL (≈ 2.81 mM)
- pKa [4]: 8.65

Structure (SMILES): NS(=O)(=O)c1ccc(S(=O)(=O)CCCO)c(F)c1
- IC50 [5]: 4.5 nM
- Max fall in IOP [7]: -6.2 mmHg
- D [6]: 0.39
- solubility [3]: 6600 µg/mL (≈ 22.2 mM)
- pKa [4]: 9.02
- Change from control [2]: -43%

Structure (SMILES): NS(=O)(=O)c1ccc(SCCO)c(F)c1
- IC50 [5]: 9 nM
- D [6]: 5.3
- solubility [3]: 6000 µg/mL (≈ 23.9 mM)
- Max fall in IOP [8]: No significance
- pKa [4]: 9.76
- Change from control [2]: -34%

Structure (SMILES): COCC(=O)OCCCS(=O)(=O)c1ccc(S(N)(=O)=O)s1
- IC50 [5]: 4.5 nM
- D [6]: 0.72
- solubility [3]: 970 µg/mL (≈ 2.71 mM)
- pKa [4]: 8.1

Structure (SMILES): NS(=O)(=O)c1ccc(S(=O)(=O)CCCCO)s1
- IC50 [5]: 2.3 nM
- D [6]: 0.46
- solubility [3]: 9900 µg/mL (≈ 33.1 mM)
- pKa [4]: 8.67

Structure (SMILES): CC(C)CNCCCS(=O)(=O)c1ccc(S(N)(=O)=O)s1
- IC50 [5]: 18 nM
- D [6]: 0.45
- pKa [4]: 9.3

Structure (SMILES): NS(=O)(=O)c1ccc(SCCCO)c(Cl)c1
- IC50 [5]: 9 nM
- D [6]: 39
- solubility [3]: 280 µg/mL (≈ 0.994 mM)
- pKa [4]: 9.45

Structure (SMILES): NS(=O)(=O)c1ccc(CCCCCO)cc1
- IC50 [5]: 8 nM
- D [6]: 11
- solubility [3]: 2600 µg/mL (≈ 10.7 mM)
- pKa [4]: 10.3
- Change from control [2]: -38%

Structure (SMILES): COC(=O)c1cc(S(N)(=O)=O)ccc1S(=O)(=O)CCCO
- IC50 [5]: 20 nM
- D [6]: 0.5
- solubility [3]: 1500 µg/mL (≈ 4.45 mM)
- pKa [4]: 8.9

Structure (SMILES): CC(=O)OCCCCc1ccc(S(N)(=O)=O)cc1
- solubility [3]: 8000 µg/mL (≈ 29.5 mM)
- pKa [4]: 10.5

Structure (SMILES): NS(=O)(=O)c1ccc(SCCCO)cc1
- IC50 [5]: 20 nM
- D [6]: 6.25
- solubility [3]: 1400 µg/mL (≈ 5.66 mM)
- pKa [4]: 10.2

Structure (SMILES): NS(=O)(=O)c1ccc(SCCCCO)cc1
- IC50 [5]: 9 nM
- D [6]: 8.48
- solubility [3]: 800 µg/mL (≈ 3.06 mM)
- pKa [4]: 10.2

Structure (SMILES): NS(=O)(=O)c1ccc(S(=O)(=O)CCCO)c(C(=O)O)c1
- IC50 [5]: 900 nM
- D [6]: 0.002
- solubility [3]: 53000 µg/mL (≈ 164 mM)
- pKa [4]: 9.28

Structure (SMILES): NS(=O)(=O)c1ccc(SCCO)c(C(=O)O)c1
- D [6]: 0.01
- solubility [3]: 9300 µg/mL (≈ 33.5 mM)
- pKa [4]: 10.4

Structure (SMILES): CC(=O)OCCCS(=O)(=O)c1ccc(S(N)(=O)=O)s1
- IC50 [5]: 5 nM
- D [6]: 1.47
- solubility [3]: 920 µg/mL (≈ 2.81 mM)
- pKa [4]: 8.05

Structure (SMILES): NS(=O)(=O)c1ccc(S(=O)(=O)CCCCO)c(F)c1
- IC50 [5]: 4 nM
- D [6]: 0.55
- solubility [3]: 4300 µg/mL (≈ 13.8 mM)
- pKa [4]: 9.18

Structure (SMILES): COC(=O)c1cc(S(N)(=O)=O)ccc1S(=O)(=O)CCO
- IC50 [5]: 30 nM
- Max fall in IOP [7]: -6.3 mmHg
- D [6]: 0.34
- solubility [3]: 33400 µg/mL (≈ 103 mM)
- pKa [4]: 9.2
- Change from control [2]: -24%

Structure (SMILES): CC(C)(O)CCS(=O)(=O)c1ccc(S(N)(=O)=O)cc1
- IC50 [5]: 25 nM
- D [6]: 0.82
- solubility [3]: 3500 µg/mL (≈ 11.4 mM)
- pKa [4]: 9.28

Structure (SMILES): CC(C)(O)CCSc1ccc(S(N)(=O)=O)cc1
- IC50 [5]: 20 nM
- D [6]: 25.2
- solubility [3]: 400 µg/mL (≈ 1.45 mM)
- Max fall in IOP [8]: No significance
- pKa [4]: 10
- Change from control [2]: -51%

Structure (SMILES): NS(=O)(=O)c1ccc(SCCCO)c(C(=O)O)c1
- IC50 [5]: 10000 nM
- D [6]: 0.01
- solubility [3]: 8800 µg/mL (≈ 30.2 mM)
- pKa [4]: 9.94

Structure (SMILES): CC(C)COC(=O)OCCCS(=O)(=O)c1ccc(S(N)(=O)=O)s1
- solubility [3]: 80 µg/mL (≈ 0.208 mM)

Structure (SMILES): Nc1cc(S(N)(=O)=O)ccc1S(=O)(=O)CCO
- IC50 [5]: 51 nM
- D [6]: 0.25
- solubility [3]: 13200 µg/mL (≈ 47.1 mM)
- pKa [4]: 9.5

Structure (SMILES): NS(=O)(=O)c1ccc(SCCCO)s1
- IC50 [5]: 10 nM
- D [6]: 7
- solubility [3]: 9500 µg/mL (≈ 37.5 mM)
- pKa [4]: 9.32

Structure (SMILES): NS(=O)(=O)c1ccc(SCCCCO)s1
- IC50 [5]: 3 nM
- D [6]: 9
- solubility [3]: 9300 µg/mL (≈ 34.8 mM)
- pKa [4]: 9.5

Structure (SMILES): CC(=O)Oc1ccc2cc(S(N)(=O)=O)sc2c1
- Max fall in IOP [1]: -5.5 mmHg
- Change from control [2]: -43%

Structure (SMILES): NS(=O)(=O)c1ccc(SCCCCCO)cc1
- IC50 [5]: 4.3 nM
- D [6]: 10.9
- solubility [3]: 600 µg/mL (≈ 2.18 mM)
- pKa [4]: 9.25

Structure (SMILES): NS(=O)(=O)c1ccc(CCCCO)cc1
- IC50 [5]: 15 nM
- D [6]: 3.7
- solubility [3]: 14700 µg/mL (≈ 64.1 mM)
- pKa [4]: 10.3

Structure (SMILES): NS(=O)(=O)c1ccc(S(=O)(=O)CCO)s1
- IC50 [5]: 6 nM
- D [6]: 0.29
- solubility [3]: 22000 µg/mL (≈ 81.1 mM)
- pKa [4]: 8.65

Structure (SMILES): NS(=O)(=O)c1ccc(CCCO)c(F)c1
- IC50 [5]: 20 nM
